Activity, inhibition zone (IZ) and MIC data for 2 molecules are collected here from ChEMBL document CHEMBL1944603, “An efficient synthesis of highly functionalized novel chromeno[4,3-b]pyrroles and indolizino[6,7-b]indoles as potent antimicrobial and antioxidant agents” (2012).

≈ marks a conversion by molar mass, not a printed value.

One test has as its system Radical scavenging activity. The test is described as follows: Antioxidant activity assessed as DPPH free radical scavenging activity at 50 ug by spectrophotometer. The class given is functional. Put shortly:
(§1)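 DPPH radical scavenging measured spectrophotometrically by Blois's method at 50, 500 and 1000 µg. Absorbance read at 517 nm. Percent scavenging is the absorbance decrease at 517 nm relative to the absorbance of DPPH solution without test compound. L-ascorbic acid as standard.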
As to `COC(=O)[C@]12Cc3c([nH]c4ccccc34)[C@@H](c3cccc([N+](=O)[O-])c3)N1[C@@H]1c3c(ccc4ccccc34)OC[C@@H]1C2`, the Activity was 30%.

Turning to `COC(=O)[C@]12Cc3c([nH]c4ccccc34)[C@@H](c3ccc(C)cc3)N1[C@@H]1c3c(ccc4ccccc34)OC[C@@H]1C2`, the Activity turned out to be 26%.

Another test relates to Bacillus subtilis. The test is described as follows: Antimicrobial activity against Bacillus subtilis at 25 ug/ml by agar diffusion assay. The class given is functional. Put shortly: (§2)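 Agar diffusion assay in duplicate against the human bacterial pathogens; tetracycline as reference control.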
For orientation: In agar diffusion tests the substance spreads into inoculated agar from a disc or well.
Consider `COC(=O)[C@]12Cc3c([nH]c4ccccc34)[C@@H](c3cccc([N+](=O)[O-])c3)N1[C@@H]1c3c(ccc4ccccc34)OC[C@@H]1C2`, for which the inhibition zone (IZ) worked out at 12 mm.

`COC(=O)[C@]12Cc3c([nH]c4ccccc34)[C@@H](c3ccc(C)cc3)N1[C@@H]1c3c(ccc4ccccc34)OC[C@@H]1C2`: the inhibition zone (IZ) was determined as 9 mm.

In a further test the test system is Bacillus subtilis. The test can be described thus: Antimicrobial activity against Bacillus subtilis at 50 ug/ml by agar diffusion assay. The class given is functional. Put shortly: as §2
`COC(=O)[C@]12Cc3c([nH]c4ccccc34)[C@@H](c3cccc([N+](=O)[O-])c3)N1[C@@H]1c3c(ccc4ccccc34)OC[C@@H]1C2` yielded an inhibition zone (IZ) of 19 mm.

For `COC(=O)[C@]12Cc3c([nH]c4ccccc34)[C@@H](c3ccc(C)cc3)N1[C@@H]1c3c(ccc4ccccc34)OC[C@@H]1C2`, the inhibition zone (IZ) came to 14 mm.

Another test has as its system Bacillus subtilis. The test is described as follows: Antimicrobial activity against Bacillus subtilis at 75 ug/ml by agar diffusion assay. The test is classed as functional. Put shortly: as §2
`COC(=O)[C@]12Cc3c([nH]c4ccccc34)[C@@H](c3cccc([N+](=O)[O-])c3)N1[C@@H]1c3c(ccc4ccccc34)OC[C@@H]1C2` gave an inhibition zone (IZ) of 24 mm.

With `COC(=O)[C@]12Cc3c([nH]c4ccccc34)[C@@H](c3ccc(C)cc3)N1[C@@H]1c3c(ccc4ccccc34)OC[C@@H]1C2`, the inhibition zone (IZ) came out at 16 mm.

The next test concerns Bacillus subtilis. The test can be described thus: Antimicrobial activity against Bacillus subtilis at 100 ug/ml by agar diffusion assay. The test is classed as functional. Put shortly:
as §2
With `COC(=O)[C@]12Cc3c([nH]c4ccccc34)[C@@H](c3cccc([N+](=O)[O-])c3)N1[C@@H]1c3c(ccc4ccccc34)OC[C@@H]1C2`, the inhibition zone (IZ) turned out to be 29 mm.

Molecule `COC(=O)[C@]12Cc3c([nH]c4ccccc34)[C@@H](c3ccc(C)cc3)N1[C@@H]1c3c(ccc4ccccc34)OC[C@@H]1C2` gave an inhibition zone (IZ) of 20 mm.

Another test deals with Staphylococcus aureus. The test is described as follows: Antimicrobial activity against Staphylococcus aureus at 25 ug/ml by agar diffusion assay. The class given is functional. Put shortly: as §2
Turning to `COC(=O)[C@]12Cc3c([nH]c4ccccc34)[C@@H](c3cccc([N+](=O)[O-])c3)N1[C@@H]1c3c(ccc4ccccc34)OC[C@@H]1C2`, the inhibition zone (IZ) worked out at 19 mm.

Turning to `COC(=O)[C@]12Cc3c([nH]c4ccccc34)[C@@H](c3ccc(C)cc3)N1[C@@H]1c3c(ccc4ccccc34)OC[C@@H]1C2`, the inhibition zone (IZ) turned out to be 9 mm.

The test system of the next test is Staphylococcus aureus. The test can be described thus: Antimicrobial activity against Staphylococcus aureus at 50 ug/ml by agar diffusion assay. The class given is functional. An outline of the steps:
as §2
As for `COC(=O)[C@]12Cc3c([nH]c4ccccc34)[C@@H](c3cccc([N+](=O)[O-])c3)N1[C@@H]1c3c(ccc4ccccc34)OC[C@@H]1C2`, the inhibition zone (IZ) was determined as 20 mm.

Consider `COC(=O)[C@]12Cc3c([nH]c4ccccc34)[C@@H](c3ccc(C)cc3)N1[C@@H]1c3c(ccc4ccccc34)OC[C@@H]1C2`, for which the inhibition zone (IZ) stood at 12 mm.

The next test deals with Staphylococcus aureus. The test is described as follows: Antimicrobial activity against Staphylococcus aureus at 75 ug/ml by agar diffusion assay. The test is classed as functional. An outline of the steps: as §2
The molecule `COC(=O)[C@]12Cc3c([nH]c4ccccc34)[C@@H](c3cccc([N+](=O)[O-])c3)N1[C@@H]1c3c(ccc4ccccc34)OC[C@@H]1C2` showed an inhibition zone (IZ) of 24 mm.

Molecule `COC(=O)[C@]12Cc3c([nH]c4ccccc34)[C@@H](c3ccc(C)cc3)N1[C@@H]1c3c(ccc4ccccc34)OC[C@@H]1C2` yielded an inhibition zone (IZ) of 17 mm.

The subject of another test is Staphylococcus aureus. The test is described as follows: Antimicrobial activity against Staphylococcus aureus at 100 ug/ml by agar diffusion assay. The test is classed as functional. An outline of the steps:
as §2
Turning to `COC(=O)[C@]12Cc3c([nH]c4ccccc34)[C@@H](c3cccc([N+](=O)[O-])c3)N1[C@@H]1c3c(ccc4ccccc34)OC[C@@H]1C2`, the inhibition zone (IZ) is 28 mm.

Molecule `COC(=O)[C@]12Cc3c([nH]c4ccccc34)[C@@H](c3ccc(C)cc3)N1[C@@H]1c3c(ccc4ccccc34)OC[C@@H]1C2` yielded an inhibition zone (IZ) of 19 mm.

The test system of the next test is Pseudomonas aeruginosa. The test is described as follows: Antimicrobial activity against Pseudomonas aeruginosa at 25 ug/ml by agar diffusion assay. The test is classed as functional. An outline of the steps: as §2
Consider `COC(=O)[C@]12Cc3c([nH]c4ccccc34)[C@@H](c3cccc([N+](=O)[O-])c3)N1[C@@H]1c3c(ccc4ccccc34)OC[C@@H]1C2`, for which the inhibition zone (IZ) came to 14 mm.

Consider `COC(=O)[C@]12Cc3c([nH]c4ccccc34)[C@@H](c3ccc(C)cc3)N1[C@@H]1c3c(ccc4ccccc34)OC[C@@H]1C2`, for which the inhibition zone (IZ) was 8 mm.

The subject of a further test is Pseudomonas aeruginosa. The test is described as follows: Antimicrobial activity against Pseudomonas aeruginosa at 50 ug/ml by agar diffusion assay. The test is classed as functional. An outline of the steps:
as §2
For the molecule `COC(=O)[C@]12Cc3c([nH]c4ccccc34)[C@@H](c3cccc([N+](=O)[O-])c3)N1[C@@H]1c3c(ccc4ccccc34)OC[C@@H]1C2`, the inhibition zone (IZ) amounted to 20 mm.

Take `COC(=O)[C@]12Cc3c([nH]c4ccccc34)[C@@H](c3ccc(C)cc3)N1[C@@H]1c3c(ccc4ccccc34)OC[C@@H]1C2`: the inhibition zone (IZ) was found to be 14 mm.

Another test has as its system Pseudomonas aeruginosa. The test is described as follows: Antimicrobial activity against Pseudomonas aeruginosa at 75 ug/ml by agar diffusion assay. The class given is functional. An outline of the steps: as §2
`COC(=O)[C@]12Cc3c([nH]c4ccccc34)[C@@H](c3cccc([N+](=O)[O-])c3)N1[C@@H]1c3c(ccc4ccccc34)OC[C@@H]1C2`: the inhibition zone (IZ) came to 24 mm.

`COC(=O)[C@]12Cc3c([nH]c4ccccc34)[C@@H](c3ccc(C)cc3)N1[C@@H]1c3c(ccc4ccccc34)OC[C@@H]1C2` gave an inhibition zone (IZ) of 17 mm.

In the next test the test system is Pseudomonas aeruginosa. The test can be described thus: Antimicrobial activity against Pseudomonas aeruginosa at 100 ug/ml by agar diffusion assay. The class given is functional. An outline of the steps: as §2
Molecule `COC(=O)[C@]12Cc3c([nH]c4ccccc34)[C@@H](c3cccc([N+](=O)[O-])c3)N1[C@@H]1c3c(ccc4ccccc34)OC[C@@H]1C2` displayed an inhibition zone (IZ) of 30 mm.

`COC(=O)[C@]12Cc3c([nH]c4ccccc34)[C@@H](c3ccc(C)cc3)N1[C@@H]1c3c(ccc4ccccc34)OC[C@@H]1C2` displayed an inhibition zone (IZ) of 20 mm.

The subject of another test is Klebsiella pneumoniae. The test can be described thus: Antimicrobial activity against Klebsiella pneumoniae at 25 ug/ml by agar diffusion assay. The test is classed as functional. Put shortly: as §2
In turn, `COC(=O)[C@]12Cc3c([nH]c4ccccc34)[C@@H](c3cccc([N+](=O)[O-])c3)N1[C@@H]1c3c(ccc4ccccc34)OC[C@@H]1C2` returned an inhibition zone (IZ) of 13 mm.

As for `COC(=O)[C@]12Cc3c([nH]c4ccccc34)[C@@H](c3ccc(C)cc3)N1[C@@H]1c3c(ccc4ccccc34)OC[C@@H]1C2`, the inhibition zone (IZ) stood at 9 mm.

The subject of the next test is Klebsiella pneumoniae. The test is described as follows: Antimicrobial activity against Klebsiella pneumoniae at 50 ug/ml by agar diffusion assay. The test is classed as functional. An outline of the steps:
as §2
As to `COC(=O)[C@]12Cc3c([nH]c4ccccc34)[C@@H](c3cccc([N+](=O)[O-])c3)N1[C@@H]1c3c(ccc4ccccc34)OC[C@@H]1C2`, the inhibition zone (IZ) is 18 mm.

`COC(=O)[C@]12Cc3c([nH]c4ccccc34)[C@@H](c3ccc(C)cc3)N1[C@@H]1c3c(ccc4ccccc34)OC[C@@H]1C2` displayed an inhibition zone (IZ) of 12 mm.

The subject of another test is Klebsiella pneumoniae. The test is described as follows: Antimicrobial activity against Klebsiella pneumoniae at 75 ug/ml by agar diffusion assay. The test is classed as functional. An outline of the steps: as §2
In the case of `COC(=O)[C@]12Cc3c([nH]c4ccccc34)[C@@H](c3cccc([N+](=O)[O-])c3)N1[C@@H]1c3c(ccc4ccccc34)OC[C@@H]1C2`, the inhibition zone (IZ) is 22 mm.

On to `COC(=O)[C@]12Cc3c([nH]c4ccccc34)[C@@H](c3ccc(C)cc3)N1[C@@H]1c3c(ccc4ccccc34)OC[C@@H]1C2`, for which the inhibition zone (IZ) is 17 mm.

In another test the test system is Klebsiella pneumoniae. The test can be described thus: Antimicrobial activity against Klebsiella pneumoniae at 100 ug/ml by agar diffusion assay. The test is classed as functional. An outline of the steps:
as §2
Consider `COC(=O)[C@]12Cc3c([nH]c4ccccc34)[C@@H](c3cccc([N+](=O)[O-])c3)N1[C@@H]1c3c(ccc4ccccc34)OC[C@@H]1C2`, for which the inhibition zone (IZ) is 27 mm.

On to `COC(=O)[C@]12Cc3c([nH]c4ccccc34)[C@@H](c3ccc(C)cc3)N1[C@@H]1c3c(ccc4ccccc34)OC[C@@H]1C2`, for which the inhibition zone (IZ) is 21 mm.

In another test the test system is Fusarium oxysporum. The test is described as follows: Antifungal activity against Fusarium oxysporum. The class given is functional. An outline of the steps: (§3)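 Agar diffusion assay in duplicate against the plant fungal pathogens; read-out as minimum inhibitory concentration (MIC); carbendazim as reference control.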
Broadly, the MIC is the lowest concentration that inhibits growth of the organism. Higher therefore signals a less susceptible organism. As for `COC(=O)[C@]12Cc3c([nH]c4ccccc34)[C@@H](c3cccc([N+](=O)[O-])c3)N1[C@@H]1c3c(ccc4ccccc34)OC[C@@H]1C2`, the MIC was determined as 35 mg/L (≈ 64.2 µM).

With `COC(=O)[C@]12Cc3c([nH]c4ccccc34)[C@@H](c3ccc(C)cc3)N1[C@@H]1c3c(ccc4ccccc34)OC[C@@H]1C2`, 85 mg/L (≈ 165 µM) was the least that counted as inhibitory (MIC).

In another test the test system is Macrophomina phaseolina. The test is described as follows: Antifungal activity against Macrophomina phaseolina. The class given is functional. Put shortly: as §3
`COC(=O)[C@]12Cc3c([nH]c4ccccc34)[C@@H](c3cccc([N+](=O)[O-])c3)N1[C@@H]1c3c(ccc4ccccc34)OC[C@@H]1C2` registered an MIC of 90 mg/L (≈ 165 µM).

In turn, `COC(=O)[C@]12Cc3c([nH]c4ccccc34)[C@@H](c3ccc(C)cc3)N1[C@@H]1c3c(ccc4ccccc34)OC[C@@H]1C2` came in with an MIC of 30 mg/L (≈ 58.3 µM).

The next test has as its system Radical scavenging activity. The test can be described thus: Antioxidant activity assessed as DPPH free radical scavenging activity at 500 ug by spectrophotometer. The test is classed as functional. Put shortly: as §1
A general note: The DPPH test is a chemical assay of radical scavenging.
`COC(=O)[C@]12Cc3c([nH]c4ccccc34)[C@@H](c3cccc([N+](=O)[O-])c3)N1[C@@H]1c3c(ccc4ccccc34)OC[C@@H]1C2`: the Activity turned out to be 53%.

Regarding `COC(=O)[C@]12Cc3c([nH]c4ccccc34)[C@@H](c3ccc(C)cc3)N1[C@@H]1c3c(ccc4ccccc34)OC[C@@H]1C2`, the Activity amounted to 53%.

The subject of a further test is Radical scavenging activity. The test is described as follows: Antioxidant activity assessed as DPPH free radical scavenging activity at 1000 ug by spectrophotometer. The test is classed as functional. Put shortly: as §1
Turning to `COC(=O)[C@]12Cc3c([nH]c4ccccc34)[C@@H](c3cccc([N+](=O)[O-])c3)N1[C@@H]1c3c(ccc4ccccc34)OC[C@@H]1C2`, the Activity came out at 67%.

As to `COC(=O)[C@]12Cc3c([nH]c4ccccc34)[C@@H](c3ccc(C)cc3)N1[C@@H]1c3c(ccc4ccccc34)OC[C@@H]1C2`, the Activity came to 87%.
